What was measured:
Format in all cases: functional
NCI-H226 = experiment: Cytotoxicity against human NCI-H226 cells assessed as cell growth at 10 uM; conditions: for growth at 10 µM: Homo sapiens, NCI-H226, read-out: Activity
Summary of the method: (§1)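 Single-dose screen at 10 μM across the 60-cell-line panel. Cells grown in RPMI 1640 with 5% FBS and 2 mM L-glutamine, seeded at 5,000–40,000 cells/well according to doubling time, and treated 24 h later. Exposure lasted 48 h at 37 °C, 5% CO₂. Adherent cells were fixed with cold TCA, suspension cells were fixed settled, and both were stained with SRB and read at 515 nm. Growth % was recorded, with inhibition % = 100 − growth %.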

SNB-75 = experiment: Cytotoxicity against human SNB75 cells assessed as cell growth at 10 uM; conditions: for growth at 10 µM: Homo sapiens, SNB-75, read-out: Activity; summary of the method: as §1
IGROV-1 = experiment: Cytotoxicity against human IGROV1 cells assessed as cell growth at 10 uM; conditions: Homo sapiens, IGROV-1; read-out: Activity; summary of the method: as §1
HOP-62 = experiment: Cytotoxicity against human HOP62 cells assessed as cell growth at 10 uM; conditions: for growth at 10 µM: Homo sapiens, HOP-62, read-out: Activity
Summary of the method: (§2)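 Single-concentration screen at 10 μM across the 60-cell-line panel (nine tissue types); growth percentage recorded per cell line, with inhibition taken as 100 minus growth percentage.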

NCI/ADR-RES = experiment: Cytotoxicity against human NCI/ADR-RES cells assessed as cell growth at 10 uM; conditions: Homo sapiens, NCI/ADR-RES; read-out: Activity; summary of the method: as §1
HL-60(TB) = experiment: Cytotoxicity against human HL-60(TB) cells assessed as cell growth at 10 uM; conditions: for growth at 10 µM: Homo sapiens, HL-60, read-out: Activity
Summary of the method: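 Single-concentration 10 µM screen of HL-60(TB) within the 60-line panel, grown in RPMI 1640 with 5% FBS. The drug from DMSO stock is incubated 48 h at 37 °C, settled cells are TCA-fixed and SRB-stained, and absorbance is read at 515 nm. Percent growth is reported, and inhibition % is taken as 100 minus growth %.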

SF-539 = experiment: Cytotoxicity against human SF539 cells assessed as cell growth at 10 uM; conditions: for growth at 10 µM: Homo sapiens, SF-539, read-out: Activity; summary of the method: as §1
NCI-H460 = experiment: Cytotoxicity against human NCI-H460 cells assessed as cell growth at 10 uM; conditions: for growth at 10 µM: Homo sapiens, NCI-H460, read-out: Activity; summary of the method: as §1
MDA-MB-468 = experiment: Cytotoxicity against human MDA-MB-468 cells assessed as cell growth at 10 uM; conditions: Homo sapiens, MDA-MB-468; read-out: Activity; summary of the method: as §1
A498 = experiment: Cytotoxicity against human A498 cells assessed as cell growth at 10 uM; conditions: Homo sapiens, A498; read-out: Activity; summary of the method: as §2
SW-620 = experiment: Cytotoxicity against human SW620 cells assessed as cell growth at 10 uM; conditions: for growth at 10 µM: Homo sapiens, SW-620, read-out: Activity; summary of the method: as §1
SK-MEL-2 = experiment: Cytotoxicity against human SK-MEL-2 cells assessed as cell growth at 10 uM; conditions: Homo sapiens, SK-MEL-2; read-out: Activity; summary of the method: as §1
M14 = experiment: Cytotoxicity against human M14 cells assessed as cell growth at 10 uM; conditions: Homo sapiens, M14; read-out: Activity; summary of the method: as §1
K562 = experiment: Cytotoxicity against human K562 cells assessed as cell growth at 10 uM; conditions: for growth at 10 µM: Homo sapiens, K562, read-out: Activity; summary of the method: as §1
NCI-H522 = experiment: Cytotoxicity against human NCI-H522 cells assessed as cell growth at 10 uM; conditions: for growth at 10 µM: Homo sapiens, NCI-H522, read-out: Activity; summary of the method: as §1
COLO 205 = experiment: Cytotoxicity against human COLO205 cells assessed as cell growth at 10 uM; conditions: for growth at 10 µM: Homo sapiens, COLO 205, read-out: Activity; summary of the method: as §2
PC-3 = experiment: Cytotoxicity against human PC3 cells assessed as cell growth at 10 uM; conditions: Homo sapiens, PC-3; read-out: Activity; summary of the method: as §1
EKVX = experiment: Cytotoxicity against human EKVX cells assessed as cell growth at 10 uM; conditions: for growth at 10 µM: Homo sapiens, EKVX, read-out: Activity; summary of the method: as §2
T47D = experiment: Cytotoxicity against human T47D cells assessed as cell growth at 10 uM; conditions: Homo sapiens, T47D; read-out: Activity; summary of the method: as §1
SF-295 = experiment: Cytotoxicity against human SF295 cells assessed as cell growth at 10 uM; conditions: for growth at 10 µM: Homo sapiens, SF-295, read-out: Activity; summary of the method: as §1
SK-OV-3 = experiment: Cytotoxicity against human SKOV3 cells assessed as cell growth at 10 uM; conditions: Homo sapiens, SK-OV-3; read-out: Activity; summary of the method: as §1
TK-10 = experiment: Cytotoxicity against human TK10 cells assessed as cell growth at 10 uM; conditions: Homo sapiens, TK-10; read-out: Activity; summary of the method: as §1
UACC-257 = experiment: Cytotoxicity against human UACC257 cells assessed as cell growth at 10 uM; conditions: Homo sapiens, UACC-257; read-out: Activity; summary of the method: as §1
SR = experiment: Cytotoxicity against human SR cells assessed as cell growth at 10 uM; conditions: for growth at 10 µM: Homo sapiens, SR, read-out: Activity; summary of the method: as §1
OVCAR-3 = experiment: Cytotoxicity against human OVCAR-3 cells assessed as cell growth at 10 uM; conditions: Homo sapiens, OVCAR-3; read-out: Activity; summary of the method: as §1
UO-31 = experiment: Cytotoxicity against human UO31 cells assessed as cell growth at 10 uM; conditions: Homo sapiens, UO-31; read-out: Activity; summary of the method: as §1
OVCAR-5 = experiment: Cytotoxicity against human OVCAR5 cells assessed as cell growth at 10 uM; conditions: for growth at 10 µM: Homo sapiens, OVCAR-5, read-out: Activity; summary of the method: as §1
CAKI-1 = experiment: Cytotoxicity against human Caki1 cells assessed as cell growth at 10 uM; conditions: Homo sapiens, CAKI-1; read-out: Activity; summary of the method: as §2
ACHN = experiment: Cytotoxicity against human ACHN cells assessed as cell growth at 10 uM; conditions: Homo sapiens, ACHN; read-out: Activity; summary of the method: as §2
DU-145 = experiment: Cytotoxicity against human DU145 cells assessed as cell growth at 10 uM; conditions: Homo sapiens, DU-145; read-out: Activity; summary of the method: as §2
HCT-116 = experiment: Cytotoxicity against human HCT116 cells assessed as cell growth at 10 uM; conditions: for growth at 10 µM: Homo sapiens, HCT-116, read-out: Activity; summary of the method: as §2
786-0 = experiment: Cytotoxicity against human 786-0 cells assessed as cell growth at 10 uM; conditions: Homo sapiens, 786-0; read-out: Activity; summary of the method: as §2
HT-29 = experiment: Cytotoxicity against human HT-29 cells assessed as cell growth at 10 uM; conditions: for growth at 10 µM: Homo sapiens, HT-29, read-out: Activity; summary of the method: as §2
NCI-H23 = experiment: Cytotoxicity against human NCI-H23 cells assessed as cell growth at 10 uM; conditions: for growth at 10 µM: Homo sapiens, NCI-H23, read-out: Activity; summary of the method: as §1
U-251 = experiment: Cytotoxicity against human U251 cells assessed as cell growth at 10 uM; conditions: for growth at 10 µM: Homo sapiens, U-251, read-out: Activity; summary of the method: as §1
[1] = Growth inhibition of human NCI60 cells at 10 uM after 48 hrs by sulforhodamine B assay relative to control; conditions: for inhibition of growth at 10 µM: Homo sapiens, NCI60, 48 h, read-out: GI
Summary of the method: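 Single 10 µM dose across the 60-line panel for 48 h, with the same culture, TCA fixation and SRB 515 nm read-out. Inhibition % = 100 − growth %, given as the mean over the 60 cell lines.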

SK-MEL-5 = experiment: Cytotoxicity against human SK-MEL-5 cells assessed as cell growth at 10 uM; conditions: Homo sapiens, SK-MEL-5; read-out: Activity; summary of the method: as §1

SMILES	growth at 10 µM (NCI-H226)	growth at 10 µM (SNB-75)	growth at 10 µM (IGROV-1)	growth at 10 µM (NCI/ADR-RES)	growth at 10 µM (MDA-MB-468)	growth at 10 µM (A498)	growth at 10 µM (SK-MEL-2)	growth at 10 µM (M14)	growth at 10 µM (PC-3)	growth at 10 µM (T47D)	growth at 10 µM (SK-OV-3)	growth at 10 µM (TK-10)	growth at 10 µM (UACC-257)	growth at 10 µM (OVCAR-3)	growth at 10 µM (UO-31)	growth at 10 µM (CAKI-1)	growth at 10 µM (ACHN)	growth at 10 µM (DU-145)	growth at 10 µM (786-0)	growth at 10 µM (SK-MEL-5)	further results
CC(=O)c1ccccc1-c1ccc(-c2ccnc(NC(=O)Nc3cc(N4CCOCC4)cc(C(F)(F)F)c3)n2)cn1	39.4%	8.55%	70.8%	58.1%	82.1%	107%	60.8%	8.07%	71.3%	79.8%	71.5%	47.8%	65.1%	123%	92.1%	83.5%	45.7%	45.3%	47.3%	43.2%	growth at 10 µM (HOP-62): 7.86%; growth at 10 µM (HL-60(TB)): 95.7%; growth at 10 µM (SF-539): 44.3%; growth at 10 µM (NCI-H460): 87.4%; growth at 10 µM (SW-620): 90.5%; growth at 10 µM (K562): 83.3%; growth at 10 µM (NCI-H522): 60.2%; growth at 10 µM (COLO 205): 85.7%; growth at 10 µM (EKVX): 88.2%; growth at 10 µM (SF-295): 74.8%; growth at 10 µM (SR): 86.2%; growth at 10 µM (OVCAR-5): 102%; growth at 10 µM (HCT-116): 63%; growth at 10 µM (HT-29): 33.1%; growth at 10 µM (NCI-H23): 58.5%; growth at 10 µM (U-251): 56.4%; inhibition of growth at 10 µM [1]: 38.4%
CC(=O)c1ccccc1-c1ccc(-c2ccnc(NC(=O)Nc3cc(C(F)(F)F)cc(C(F)(F)F)c3)n2)cn1.Cl	–	–	91%	80.9%	74.7%	113%	78.8%	98.2%	89.9%	85.4%	76.5%	90.3%	102%	108%	75%	78.4%	91%	109%	79.5%	103%	Activity (NCI-H226): 103.94%; Activity (SNB-75): 77.47%; Activity (HOP-62): 90.22%; Activity (HL-60(TB)): 98.79%; Activity (SF-539): 91.97%; Activity (NCI-H460): 93.37%; Activity (SW-620): 95.07%; Activity (K562): 80.11%; Activity (NCI-H522): 77.27%; Activity (COLO 205): 88.27%; Activity (EKVX): 87.92%; Activity (SF-295): 80.92%; Activity (SR): 97.1%; Activity (OVCAR-5): 81.55%; Activity (HCT-116): 81.77%; Activity (HT-29): 95.08%; Activity (NCI-H23): 84.35%; Activity (U-251): 86.33%; growth inhibition (GI) [1]: 9.74%
Cc1ccc(Nc2nc(C)cc(-c3cccnc3)n2)c(C)c1	94.8%	85.3%	90.4%	85%	72.8%	96.1%	107%	114%	91.7%	87.1%	104%	118%	100%	105%	86.9%	88.8%	108%	99.5%	93.2%	89.8%	growth at 10 µM (HOP-62): 111%; growth at 10 µM (HL-60(TB)): 98.5%; growth at 10 µM (SF-539): 89.7%; growth at 10 µM (NCI-H460): 95.7%; growth at 10 µM (SW-620): 97.5%; growth at 10 µM (K562): 85.8%; growth at 10 µM (NCI-H522): 90.6%; growth at 10 µM (COLO 205): 122%; growth at 10 µM (EKVX): 96.1%; growth at 10 µM (SF-295): 98.3%; growth at 10 µM (SR): 94.4%; growth at 10 µM (OVCAR-5): 106%; growth at 10 µM (HCT-116): 95.2%; growth at 10 µM (HT-29): 96.8%; growth at 10 µM (NCI-H23): 90.9%; growth at 10 µM (U-251): 92.2%; inhibition of growth at 10 µM [1]: 3.91%

Reference: ChEMBL document CHEMBL1165943, “Design and synthesis of new anticancer pyrimidines with multiple-kinase inhibitory effect” (Bioorg Med Chem, 2010)
